The values that follow come from ChEMBL document CHEMBL1140080, “Adamantyl-substituted retinoid-derived molecules that interact with the orphan nuclear receptor small heterodimer partner: effects of replacing the 1-adamantyl or hydroxyl group on inhibition of cancer cell growth, induction of cancer cell apoptosis, and inhibition of SRC homology 2 …” (J Med Chem, 2008).

Series [1] is described as follows: Growth inhibition of HMVE cells at 0.5 uM after 72 hrs by alamar blue method. The class given is cell-based. Conditions: human, HMVE cells; read-out: GI. For orientation: Resazurin is reduced to fluorescent resorufin, in cell work by metabolically active cells.
Series [2] in a line: Induction of apoptosis in human HL60R cells at 0.1 uM after 24 hrs by acridine orange staining. The class given is functional. The procedure, abridged:
(§1)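 KG-1, HL-60R (24 h) or MDA-MB-231 (96 h) cells in 5% FBS medium attached overnight, then were treated with analogue in Me2SO or vehicle (final 0.1% Me2SO). Apoptotic cells were scored by acridine orange staining on at least three replicates. Tested concentrations were 0.1–5.0 μM, plus 25 μM for KG-1.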

Series [3] can be described thus: Induction of apoptosis in human HL60R cells at 1.0 uM after 24 hrs by acridine orange staining. In kind it is functional. The procedure, abridged: as §1
Series [4] concerns MDA-MB-231. As to the kind of experiment: Induction of apoptosis in human MDA-MB-231 cells at 2.0 uM after 96 hrs by acridine orange staining. In kind it is functional. The procedure, abridged:
as §1

A short description of series [5]: Growth inhibition of HMVE cells after 72 hrs by alamar blue method. In kind it is cell-based. Conditions: Homo sapiens.
Series [6] has as its system MDA-MB-231. As to the kind of experiment: Induction of apoptosis in human MDA-MB-231 cells at 1.0 uM after 96 hrs by acridine orange staining. The class given is functional. The procedure, abridged: as §1
The nature of series [7]: Antiproliferative activity against human KG1 AML cells after 48 hrs by MTT assay. The class given is functional, cell-based. The following applies: in the assay text read “by hemocytometer cell counting” for “by MTT assay”. The procedure, abridged:
(§2)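 KG-1 cells in 5% FBS medium attached overnight, then treated 48 h with analogue in Me2SO or Me2SO alone (final 0.1%). Cells were harvested and counted by hemocytometer in triplicate wells. Highest concentration evaluated was 5 μM.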
Background: Tetrazolium dyes change colour on reduction, which living cells bring about.

Series [8] in a line: Antiproliferative activity against human H292 cells at 5 uM after 72 hrs by MTT assay. The class given is functional. The following applies: NCI-H292, 72 h. The gist of the method:
(§3)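 Cells attached for 24 h, then exposed 72 h to analogue in Me2SO or Me2SO alone (final Me2SO 0.1%), with media and compound renewed after 48 h. Viable cells were measured by MTS tetrazolium reduction in three replicates. Top concentration tested per compound was 2.5, 5, 10, 20 or 100 μM.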

For series [9], the system named is MDA-MB-231. Nature of the series: Antiproliferative activity against human MDA-MB-231 cells after 72 hrs by MTT assay. In kind it is functional, cell-based. The following applies: MDA-MB-231, 72 h. The procedure, abridged:
as §3

For series [10], the system named is DU-145. As to the kind of experiment: Antiproliferative activity against human DU145 cells at 5 uM after 72 hrs by MTT assay. The class given is functional. Conditions: DU-145, 72 h. The gist of the method:
as §3

A short description of series [11]: Antiproliferative activity against human KG1 AML cells at 5 uM after 48 hrs by MTT assay. The class given is functional. The following applies: in the assay text read “by hemocytometer cell counting” for “by MTT assay”. The procedure, abridged:
as §2

Series [12] has as its target T1, Nuclear receptor subfamily 0 group B member 2 (Homo sapiens) (UniProt Q15466).
T1 sequence (whole entry): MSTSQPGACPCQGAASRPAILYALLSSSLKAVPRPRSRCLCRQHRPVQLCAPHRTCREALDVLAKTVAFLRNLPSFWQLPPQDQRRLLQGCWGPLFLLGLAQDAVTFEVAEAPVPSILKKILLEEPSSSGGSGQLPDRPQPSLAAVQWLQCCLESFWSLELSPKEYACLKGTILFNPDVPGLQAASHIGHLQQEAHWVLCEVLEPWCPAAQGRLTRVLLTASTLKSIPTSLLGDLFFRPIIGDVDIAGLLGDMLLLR
Nature of the series: Displacement of [5,5'-3H2]AHPN from human recombinant GST-SHP at 50 uM by liquid scintillation counting relative to 3-Cl-AHPC. The gist of the method:
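Recombinant GST–human SHP was bound to glutathione–Sepharose beads and incubated 2 h with 5 nM [5,5′-3H2]AHPN with or without competitor (1.0, 5.0 or 50 μM). Beads were washed twice and counted. Displacement was expressed relative to 50 μM 3-Cl-AHPC set as 100%.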

Series [13] in a line: Antiproliferative activity against human H292 cells after 72 hrs by MTT assay. The class given is functional, cell-based. The following applies: NCI-H292, 72 h. The procedure, abridged:
as §3

In series [14] the test system is MDA-MB-231. As to the kind of experiment: Antiproliferative activity against human MDA-MB-231 cells at 5 uM after 72 hrs by MTT assay. In kind it is functional. The following applies: MDA-MB-231, 72 h. The gist of the method:
as §3

The test system of series [15] is KG-1. As to the kind of experiment: Induction of apoptosis in human KG1 cells after 48 hrs by acridine orange staining. The class given is functional, cell-based. The following applies: KG-1, 48 h.
Series [16] deals with DU-145. As to the kind of experiment: Antiproliferative activity against human DU145 cells after 72 hrs by MTT assay. In kind it is functional, cell-based. Conditions: DU-145, 72 h. The procedure, abridged:
as §3

The target of series [17] is T2, Tyrosine-protein phosphatase non-receptor type 11 (Homo sapiens, UniProt Q06124).
T2 sequence (Q06124 whole entry): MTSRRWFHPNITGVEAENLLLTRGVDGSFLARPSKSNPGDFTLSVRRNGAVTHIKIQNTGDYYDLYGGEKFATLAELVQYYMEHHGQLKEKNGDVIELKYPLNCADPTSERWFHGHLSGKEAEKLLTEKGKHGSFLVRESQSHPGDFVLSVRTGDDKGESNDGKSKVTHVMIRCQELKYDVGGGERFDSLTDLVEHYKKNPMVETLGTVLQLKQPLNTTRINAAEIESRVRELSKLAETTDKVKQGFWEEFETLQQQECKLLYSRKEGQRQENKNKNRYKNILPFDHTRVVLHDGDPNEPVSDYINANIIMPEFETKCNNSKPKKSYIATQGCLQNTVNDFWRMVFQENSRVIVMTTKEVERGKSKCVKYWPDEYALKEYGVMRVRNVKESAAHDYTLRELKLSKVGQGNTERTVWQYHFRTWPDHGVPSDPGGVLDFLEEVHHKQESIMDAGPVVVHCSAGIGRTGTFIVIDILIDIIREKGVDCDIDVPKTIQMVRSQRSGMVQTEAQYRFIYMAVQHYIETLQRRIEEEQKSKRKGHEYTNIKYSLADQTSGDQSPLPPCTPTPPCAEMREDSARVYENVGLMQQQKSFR
As to the kind of experiment: Inhibition of SHP2 overexpressed in human KG1 cells. In kind it is cell-based, KG-1. The procedure, abridged: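 Shp-2 PTP activity was measured as hydrolysis of the fluorogenic substrate 6,8-difluoro-4-methylumbelliferyl phosphate in the presence of analogue in Me2SO or Me2SO alone (final concentration 5%).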

The subject of series [18] is KG-1. As to the kind of experiment: Induction of apoptosis in human KG1 cells at 1.0 uM […] by acridine orange staining. In kind it is functional.
Series [19] has as its system MDA-MB-231. Nature of the series: Antiproliferative activity against human MDA-MB-231 cells at 10 uM after 72 hrs by MTT assay. Conditions: MDA-MB-231, 72 h. The class given is functional. The gist of the method:
as §3

Series [20] in a line: Antiproliferative activity against human H292 cells at 10 uM after 72 hrs by MTT assay. The following applies: NCI-H292, 72 h. The class given is functional. The procedure, abridged: as §3
Series [21] deals with DU-145. Nature of the series: Antiproliferative activity against human DU145 cells at 10 uM after 72 hrs by MTT assay. The class given is functional. Conditions: DU-145, 72 h. The gist of the method:
as §3

Series [22] concerns KG-1. As to the kind of experiment: Induction of apoptosis in human KG1 cells at 5.0 uM […] by acridine orange staining. In kind it is functional.

In the case of `CC1=C(/C=C/C(C)=C/C=C/C(C)=C/C(=O)O)C(C)(C)CCC1` [TRETINOIN], in [1], the inhibition at 72 h, 0.5 µM was determined as 10%. The Activity (in [2]; in series [3]; with MDA-MB-231 [4]; with MDA-MB-231 [6]) was 0% throughout. In addition, in [5], the IC50 (as a rule, the concentration at which inhibition is half-maximal) was more than 500 nM.

For `CC1(C)CC(c2cc(-c3ccc4cc(C(=O)O)ccc4c3)ccc2O)CC(C)(C)C1`, the inhibition at 72 h, 0.5 µM in [1] turned out to be 50%. Moreover, the Activity in series [2] worked out at 26%; in series [3] it was 60%; in the series on MDA-MB-231 [4], 49%; with MDA-MB-231 [6] it was 10%. In [5], this compound displayed an IC50 of 500 nM.

For `Nc1ccc(-c2ccc(/C=C/C(=O)O)cc2Cl)cc1C12CC3CC(CC(C3)C1)C2`, the IC50 in series [7] was found to be 5 µM; with MDA-MB-231 [9] it was 4 µM; in [13], 6 µM; with KG-1 [15], 9.3 µM; with DU-145 [16], 1300 nM; in [17] it was 1830 nM. The inhibition at 5 µM in series [8] came out at 45%; with DU-145 [10] it was 79%; in the series with MDA-MB-231 [14] it was 61%. Also, the figures for the Activity (in [11]; in [12]; in the series on KG-1 [18]) were 50%, 61% and 10%, respectively.

As for `CC(C)(C)C#Cc1cc(-c2ccc(/C=C/C(=O)O)cc2Cl)ccc1O`, the IC50 was more than 5 µM in series [7]; more than 10 µM in the series with MDA-MB-231 [9]; more than 10 µM in series [13]; more than 10000 nM with DU-145 [16]; 450 nM in [17]. Moreover, the inhibition at 10 µM was determined as 4% with MDA-MB-231 [19], 14% in [20] and 13% in the series on DU-145 [21]. Besides, the Activity in series [11] is given as 22%; in the series with KG-1 [22] it was 0%; in the series with KG-1 [18], 0%.

Regarding `Cc1c(-c2ccc(O)c(C34CC5CC(CC(C5)C3)C4)c2)ccc2cc(C(=O)O)ccc12`, the inhibition at 72 h, 0.5 µM in series [1] amounted to 65%. In addition, the Activity in series [2] is reported as 29%; in series [3], 70%; in the series with MDA-MB-231 [4], 43%; in the series with MDA-MB-231 [6] it was 28%. The same compound displayed an IC50 in series [5] of 340 nM.

Consider `COc1cc(-c2ccc3cc(C(=O)O)ccc3c2C)ccc1O`, for which the Activity in [2] is on record as -4%; in [3] it was 7%; in the series on MDA-MB-231 [4], 7%; in the series with MDA-MB-231 [6], 5%.

For `O=C(O)/C=C/c1ccc(-c2ccc(O)c(C3C4CC5CC(C4)CC3C5)c2)cc1` (centres undefined), the Activity in series [2] was determined as 2%; in series [3] it was 90%; in the series with MDA-MB-231 [4], 47%; with MDA-MB-231 [6], 20%.
